The record followed here is ChEMBL document CHEMBL1806356, “Synthesis, characterization and antimicrobial studies of some new pyrazole incorporated imidazole derivatives” (Eur J Med Chem, 2011).

In test [1] the test system is Escherichia coli. Briefly: Antibacterial activity against Escherichia coli ATCC 25922 assessed as zone of inhibition at 1000 ug/ml after 24 hrs by agar diffusion method. Type of test: functional. The note with it: ATCC 25922, 24 h, read-out: IZ. Put shortly: (§1)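 Well diffusion on Mueller-Hinton agar seeded with 24 h old bacterial cultures. Test compounds were dissolved in DMSO at 1 and 0.5 mg/mL and added to labeled wells. Plates were incubated 24 h at 37 °C. The inhibition zone around each well was measured in mm. Triplicate experiments, standard deviation calculated.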

Test [2] relates to Escherichia coli. Briefly: Antibacterial activity against Escherichia coli ATCC 25922 assessed as zone of inhibition at 500 ug/ml after 24 hrs by agar diffusion method. The format is functional. The note with it: ATCC 25922, 24 h, read-out: IZ. Put shortly: as §1
In general terms: Agar diffusion results depend on both activity and mobility in agar.

Test [3] concerns Staphylococcus aureus. Briefly: Antibacterial activity against Staphylococcus aureus assessed as zone of inhibition at 1000 ug/ml after 24 hrs by agar diffusion method. The format is functional. The note with it: read-out: IZ. Put shortly: as §1
Test [4] has as its system Staphylococcus aureus. Briefly: Antibacterial activity against Staphylococcus aureus assessed as zone of inhibition at 500 ug/ml after 24 hrs by agar diffusion method. Type of test: functional. The note with it: read-out: IZ. The procedure, abridged:
as §1

Test [5] has as its system Bacillus subtilis. Briefly: Antibacterial activity against Bacillus subtilis assessed as zone of inhibition at 1000 ug/ml after 24 hrs by agar diffusion method. The format is functional. The note with it: read-out: IZ. The procedure, abridged: as §1
Test [6] relates to Bacillus subtilis. Briefly: Antibacterial activity against Bacillus subtilis assessed as zone of inhibition at 500 ug/ml after 24 hrs by agar diffusion method. The format is functional. Conditions: read-out: IZ. Put shortly:
as §1

The subject of test [7] is Salmonella typhimurium. In words: Antibacterial activity against Salmonella Typhimurium assessed as zone of inhibition at 1000 ug/ml after 24 hrs by agar diffusion method. Type of test: functional, Salmonella enterica subsp. enterica serovar Typhimurium. The note with it: Salmonella enterica, read-out: IZ. Put shortly:
as §1

Test [8] has as its system Salmonella typhimurium. In words: Antibacterial activity against Salmonella Typhimurium assessed as zone of inhibition at 500 ug/ml after 24 hrs by agar diffusion method. Conditions: Salmonella enterica, read-out: IZ. Type of test: functional, Salmonella enterica subsp. enterica serovar Typhimurium. The procedure, abridged:
as §1

Test [9] deals with Clostridium perfringens. In words: Antibacterial activity against Clostridium perfringens assessed as zone of inhibition at 1000 ug/ml after 24 hrs by agar diffusion method. The note with it: read-out: IZ. The format is functional. Put shortly:
(§2)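 Well diffusion on Mueller-Hinton agar seeded with 24 h old cultures. Compounds dissolved in DMSO at 1 and 0.5 mg/mL and added to wells punched with a sterile cork borer, with a DMSO-only control. Plates incubated 24 h at 37 °C. Read-out was the inhibition zone in mm, run in triplicate, standard deviation calculated.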

Test [10] concerns Clostridium perfringens. In words: Antibacterial activity against Clostridium perfringens assessed as zone of inhibition at 500 ug/ml after 24 hrs by agar diffusion method. The format is functional. Conditions: read-out: IZ. Put shortly:
as §2

Test [11] deals with Pseudomonas aeruginosa. Briefly: Antibacterial activity against Pseudomonas aeruginosa ATCC 27853 assessed as zone of inhibition at 1000 ug/ml after 24 hrs by agar diffusion method. Type of test: functional. The note with it: ATCC 27853, 24 h, read-out: IZ. Put shortly: as §1
The subject of test [12] is Pseudomonas aeruginosa. In words: Antibacterial activity against Pseudomonas aeruginosa ATCC 27853 assessed as zone of inhibition at 500 ug/ml after 24 hrs by agar diffusion method. Conditions: ATCC 27853, 24 h, read-out: IZ. Type of test: functional. Put shortly:
as §1

In test [13] the test system is Candida albicans. Briefly: Antifungal activity against Candida albicans at 1000 ug/ml after 72 hrs by agar diffusion method by agar diffusion method. The format is functional. Conditions: read-out: DIZ. The procedure, abridged: (§3)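 Fungal spores were suspended in normal saline (one loopful in 3 mL) and lawned on agar plates. Wells were punched with a sterile cork borer and loaded with test compound in DMSO at the different concentrations. A DMSO solvent control was included. Petri dishes were prepared in triplicate and held at 25 °C for 72 h.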

In test [14] the test system is Candida albicans. Briefly: Antifungal activity against Candida albicans at 500 ug/ml after 72 hrs by agar diffusion method. Type of test: functional. The note with it: read-out: DIZ. The procedure, abridged: as §3
The test system of test [15] is Nannizzia gypsea. In words: Antifungal activity against Microsporum gypseum at 1000 ug/ml after 72 hrs by agar diffusion method. The format is functional. The note with it: read-out: DIZ. The procedure, abridged:
as §3

Test [16] concerns Nannizzia gypsea. Briefly: Antifungal activity against Microsporum gypseum at 500 ug/ml after 72 hrs by agar diffusion method. The format is functional. The note with it: read-out: DIZ. Put shortly:
as §3

Test [17] relates to Aspergillus flavus. Briefly: Antifungal activity against Aspergillus flavus at 1000 ug/ml after 72 hrs by agar diffusion method. The format is functional. The note with it: read-out: DIZ. Put shortly: as §3
Test [18] has as its system Aspergillus flavus. In words: Antifungal activity against Aspergillus flavus at 500 ug/ml after 72 hrs by agar diffusion method. Type of test: functional. Conditions: read-out: DIZ. The procedure, abridged: as §3
Test [19] has as its system Aspergillus niger. In words: Antifungal activity against Aspergillus niger at 1000 ug/ml after 72 hrs by agar diffusion method. Type of test: functional. The note with it: read-out: DIZ. Put shortly:
as §3

Test [20] has as its system Aspergillus niger. In words: Antifungal activity against Aspergillus niger at 500 ug/ml after 72 hrs by agar diffusion method. Conditions: read-out: DIZ. Type of test: functional. The procedure, abridged: as §3
Test [21] concerns Trichophyton rubrum. In words: Antifungal activity against Trichophyton rubrum at 1000 ug/ml after 72 hrs by agar diffusion method. The format is functional. Conditions: read-out: DIZ. Put shortly: as §3
The test system of test [22] is Trichophyton rubrum. Briefly: Antifungal activity against Trichophyton rubrum at 500 ug/ml after 72 hrs by agar diffusion method. Type of test: functional. Conditions: read-out: DIZ. The procedure, abridged: as §3

`COC(=O)/C=C1/C(=O)NC(=S)N1/N=C/c1c[nH]nc1-c1ccc(Cl)cc1Cl`: the zone of inhibition at 1000 µg/mL was 8 mm in test [1]; 6 mm in test [3]; 8 mm in test [5]; 4 mm in test [7]; 7 mm in test [9]; 7 mm in [11]. Besides, the zone of inhibition at 1000 µg/mL was 7 mm in test [13]; 7 mm in test [15]; 12 mm in test [17]; 6 mm in test [19]; 10 mm in test [21]. For the same compound, the zone of inhibition at 500 µg/mL in test [2] stood at 7 mm; in [4] it was 5 mm; in test [6], 7 mm; in test [8], 3 mm; in test [10] it was 6 mm; in [12] it was 6 mm. Also, the zone of inhibition at 500 µg/mL in test [14] came out at 6 mm; in test [16], 6 mm; in [18] it was 11 mm; in test [20] it was 5 mm; in test [22] it was 9 mm.

Take `COC(=O)/C=C1/C(=O)NC(=S)N1/N=C/c1c[nH]nc1-c1ccc(C)cc1`: the zone of inhibition at 1000 µg/mL in test [1] turned out to be 5 mm; in test [3] it was 4 mm; in test [5], 9 mm; in [7], 6 mm; in test [9] it was 6 mm; in test [11], 4 mm. The zone of inhibition at 1000 µg/mL in test [13] was 4 mm; in test [15], 4 mm; in test [17], 6 mm; in [19], 10 mm; in [21] it was 10 mm. For the same compound, the zone of inhibition at 500 µg/mL in test [2] was 4 mm; in [4] it was 3 mm; in test [6], 8 mm; in test [8], 5 mm; in test [10], 5 mm; in test [12] it was 3 mm. Also, the zone of inhibition at 500 µg/mL was 3 mm in [14]; 3 mm in test [16]; 5 mm in test [18]; 9 mm in [20]; 9 mm in test [22].

As for `CSc1ccc(-c2n[nH]cc2-c2nc(-c3ccccc3)c(-c3ccccc3)[nH]2)cc1`, the zone of inhibition at 1000 µg/mL in [1] was determined as 7 mm; in [3] it was 4 mm; in test [5], 5 mm; in test [7] it was 4 mm; in [9], 4 mm; in test [11], 5 mm. The zone of inhibition at 1000 µg/mL in test [13] was found to be 10 mm; in test [15], 6 mm; in test [17] it was 5 mm; in test [19] it was 10 mm; in [21], 12 mm. Further, the zone of inhibition at 500 µg/mL in [2] was 6 mm; in [4] it was 3 mm; in test [6], 4 mm; in test [8] it was 3 mm; in test [10] it was 3 mm; in [12], 4 mm. Further, the zone of inhibition at 500 µg/mL in test [14] was determined as 9 mm; in [16] it was 5 mm; in test [18], 4 mm; in test [20] it was 9 mm; in test [22], 11 mm.

For the compound `COC(=O)/C=C1/C(=O)NC(=S)N1/N=C/c1c[nH]nc1-c1cc(Cl)sc1Cl`, the zone of inhibition at 1000 µg/mL in test [1] was found to be 9 mm; in [3], 7 mm; in test [5], 8 mm; in [7], 10 mm; in test [9] it was 12 mm; in test [11] it was 9 mm. The zone of inhibition at 1000 µg/mL in [13] was 6 mm; in test [15], 6 mm; in [17], 10 mm; in test [19] it was 6 mm; in [21] it was 13 mm. Besides, the zone of inhibition at 500 µg/mL in test [2] worked out at 8 mm; in test [4], 6 mm; in [6], 7 mm; in [8] it was 9 mm; in test [10] it was 11 mm; in [12], 8 mm. Also, the zone of inhibition at 500 µg/mL in test [14] was 5 mm; in test [16], 5 mm; in test [18] it was 9 mm; in test [20], 5 mm; in test [22] it was 12 mm.

Consider `Clc1ccc(-c2n[nH]cc2-c2nc(-c3ccccc3)c(-c3ccccc3)[nH]2)c(Cl)c1`, for which the zone of inhibition at 1000 µg/mL in test [1] came out at 10 mm; in [3], 6 mm; in test [5], 6 mm; in [7] it was 3 mm; in [9], 6 mm; in test [11], 4 mm. In addition, the zone of inhibition at 1000 µg/mL in test [13] was determined as 12 mm; in test [15], 4 mm; in test [17], 8 mm; in [19], 9 mm; in test [21] it was 10 mm. Also, the zone of inhibition at 500 µg/mL in test [2] is 9 mm; in test [4], 5 mm; in test [6], 5 mm; in [8] it was 2 mm; in test [10], 5 mm; in test [12], 3 mm. The zone of inhibition at 500 µg/mL in test [14] worked out at 11 mm; in test [16], 3 mm; in test [18], 7 mm; in test [20], 7 mm; in [22] it was 8 mm.

With `OC(Cn1cncn1)(Cn1cncn1)c1ccc(F)cc1F` [FLUCONAZOLE], the zone of inhibition at 1000 µg/mL in test [13] was 22 mm; in [15] it was 15 mm; in test [17], 22 mm; in test [19], 20 mm; in test [21], 24 mm. The zone of inhibition at 500 µg/mL amounted to 21 mm in [14]; 14 mm in test [16]; 21 mm in test [18]; 18 mm in test [20]; 22 mm in [22].

As for `CN[C@@H]1[C@H](O[C@H]2[C@H](O[C@H]3[C@H](O)[C@@H](O)[C@H](N=C(N)N)[C@@H](O)[C@@H]3N=C(N)N)O[C@@H](C)[C@]2(O)C=O)O[C@@H](CO)[C@H](O)[C@H]1O` [STREPTOMYCIN], the zone of inhibition at 1000 µg/mL in [1] came out at 16 mm; in test [3] it was 15 mm; in test [5], 21 mm; in [7], 18 mm; in [9] it was 17 mm; in test [11] it was 13 mm. In addition, the zone of inhibition at 500 µg/mL came to 10 mm in test [2]; 10 mm in test [4]; 11 mm in test [6]; 17 mm in [8]; 16 mm in test [10]; 9 mm in [12].
